Test results as given in paper PMC2413043 (The Journal of Experimental Medicine, 2008).
“Also recorded” adds a separate entry of the source.

What was measured:
NOS2 [1] = assay: NOS2 expression in RAW cells with MKP-1 siRNA or control siRNA; type: cell-based, mouse; conditions: LPS and TSA
Procedure, shortened: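 RAW 264.7 cells were stably transfected with vectors encoding siRNA hairpins against MKP-1 nucleotides 67–85 or 743–761, or with a control hairpin. Knockdown in the isolated clones was confirmed by MKP-1 immunoblot. Clones were treated with LPS and TSA, and lysates were immunoblotted for NOS2 and MAPK family members.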

p38 [2] = assay: Phosphorylation of p38 by immunoblot in RAW cells; type: cell-based, mouse; conditions: RAW cells pretreated 30 ng/ml TSA 1 h, 100 ng/ml LPS 30 min
Procedure, shortened: (§1)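 RAW 264.7 cells (DME, 10% FBS) pretreated with TSA 30 ng/ml for 1 h, then LPS 100 ng/ml for 30 min. Whole-cell lysates were immunoblotted with antibodies to phosphorylated and total forms of the MAPK in question.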

IL-1β [3] = assay: IL-1β in media of primary macrophages by ELISA; type: cell-based, mouse; conditions: TSA and LPS, 4 h, n = 2 ± SD
Procedure, shortened: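 Primary peritoneal macrophages collected by PBS lavage from resting WT or MKP-1−/− mice, not thioglycolate-elicited; the mice were on a C57BL/6J background. Cells stimulated with TSA, LPS or both. After 4 h, TNF-α and IL-1β in the media were measured by ELISA; n = 2, mean ± SD.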

MKP-1 and p300 = assay: MKP-1 interaction with p300 by co-immunoprecipitation in RAW cells; type: cell-based, mouse; conditions: RAW cells treated with TSA; IP p300, blot MKP-1
MKP-1 [4] = assay: MKP-1 acetylation, [3H]sodium acetate labelled RAW cells; type: cell-based, mouse; conditions: [3H]sodium acetate 1 h, TSA 0.5 h, 100 ng/ml LPS 0–3 h
Procedure, shortened: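 RAW 264.7 cells metabolically labelled with [3H]sodium acetate for 1 h, plus TSA for 0.5 h, then LPS 100 ng/ml for 0–3 h. Lysates were immunoprecipitated with anti-MKP-1 and resolved by SDS-PAGE. Acetylation was detected by autoradiography; MKP-1 was immunoblotted as loading control.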

IL-1β [5] = assay: Serum IL-1β by ELISA in LPS-treated mice; type: in vivo, mouse; conditions: TSA daily from day −2, LPS day 0, serum 2 h after LPS, n = 2 ± SD
MKP-1 [6] = assay: MKP-1 acetylation in mouse liver by immunoprecipitation; type: in vivo; conditions: TSA pretreatment 4 h, LPS 16 h; IP MKP-1, blot Ac-Lys
Procedure, shortened: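 Mice pretreated with TSA for 4 h, then given LPS for 16 h. Liver lysates were immunoprecipitated with anti-MKP-1 and immunoblotted with anti-acetyl-lysine or anti-MKP-1.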

phospho-ERK1 = type: cell-based; conditions: MKP-1 immunoprecipitated from RAW cells treated with LPS and TSA 4 h
Procedure, shortened: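 RAW 264.7 cells grown in DME with 10% FBS were treated with LPS plus TSA, or with control, for 4 h. Endogenous MKP-1 was immunoprecipitated from the lysates and incubated with recombinant phospho-p38 or phospho-ERK1. Remaining phosphorylation was detected by immunoblotting with phospho-p38 or phospho-ERK antibodies. The amount of phospho-substrate added was shown as an input lane.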

COX-2 and CXCL2 = COX-2 and CXCL2 expression by RT-PCR in RAW cells; type: cell-based, mouse; conditions: LPS and TSA, Fig. 1 H and Fig. S1
Procedure, shortened: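 RAW 264.7 cells grown in DME with 10% FBS and penicillin/streptomycin. Cells exposed to LPS, TSA or both for 4 h, then assessed for COX-2 and CXCL2 expression by RT-PCR.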

p38 [7] = assay: Phospho-p38 in primary peritoneal macrophages; type: cell-based, mouse; conditions: LPS, TSA or both
Procedure, shortened: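 Resident (non-thioglycolate-elicited) peritoneal macrophages were collected by PBS lavage from WT and MKP-1−/− mice. Cells were stimulated with LPS, TSA or both, and lysates were immunoblotted for total and phospho-p38.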

TNF-α and IL-1β = assay: Liver TNF-α and IL-1β mRNA by RT-PCR; type: in vivo, mouse; conditions: liver 4 h after LPS, two representative mice
Procedure, shortened: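 Mice were dosed with TSA each day from day −2 and challenged with LPS on day 0. Liver RNA was harvested 4 h after LPS. RT-PCR was run for TNF-α and IL-1β, or for COX-2 and CXCL2, with two mice per group.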

NF-κB pathway = assay: LPS activation of the NF-κB pathway; type: cell-based; conditions: Fig. S2
NOS2 [8] = assay: Liver NOS2 protein by immunoblot; type: in vivo, mouse; conditions: TSA pretreatment 4 h, LPS 16 h
Procedure, shortened: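 Mice were pretreated with increasing amounts of TSA for 4 h, then given LPS for 16 h. Liver was harvested and its lysate immunoblotted for NOS2, with MEK1 as the loading control.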

TNF-α = assay: Serum TNF-α by ELISA in LPS-treated mice; type: in vivo, mouse; conditions: TSA daily from day −2, LPS day 0, serum 2 h after LPS, n = 2 ± SD
WT mice = assay: LPS-induced mortality in WT mice; type: in vivo, mouse; conditions: Fig. S4 B
mouse liver = assay: LPS-induced liver inflammation, histology; type: in vivo; conditions: hematoxylin and eosin
Procedure, shortened: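 Mice received saline (control) or TSA i.p. each day from day −2, then an i.p. LPS injection on day 0. Livers were harvested 2 h or 2 d after LPS, sectioned and stained with hematoxylin and eosin to assess leukocyte infiltration, edema and necrosis.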

MKP-1 KO mice = assay: LPS-induced mortality in MKP-1 KO mice; type: in vivo, mouse; conditions: LPS 20 mg/kg; n = 5; P = 0.17 LPS vs. LPS with TSA
ERK1/2 = assay: Phosphorylation of ERK1/2 by immunoblot in RAW cells; type: cell-based, mouse; conditions: RAW cells pretreated 30 ng/ml TSA 1 h, 100 ng/ml LPS 30 min
Procedure, shortened: as §1

MKP-1-ERα and ERK1 = assay: MKP-1-ERα/ERK1 interaction by co-immunoprecipitation in HeLa cells; type: cell-based; conditions: His6-ERK1, LPS and TSA 1 h
Procedure, shortened: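 HeLa cells in DME with 10% FBS were co-transfected by Lipofectamine 2000 with MKP-1(WT)-ERα or MKP-1(K57R)-ERα plus His6-ERK1. Fusion expression was induced with 200 nM 4-hydroxytamoxifen, then cells were treated with LPS and TSA for 1 h. Lysates were immunoprecipitated and immunoblotted with anti-ERα (MKP-1 tag) and anti-His6 (ERK1 tag).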

MKP-1 [9] = assay: MKP-1 expression in RAW cells by immunoblot; type: cell-based, mouse; conditions: LPS and TSA 1 h

Compound: CC(/C=C/C(=O)NO)=C\[C@@H](C)C(=O)c1ccc(N(C)C)cc1 [TSA, trichostatin A]
- LPS-induced NOS2 expression, control vs MKP-1 siRNA cells (NOS2 [1]): decreases LPS-induced NOS2 expression in control cells, but not in cells with decreased MKP-1
- LPS-induced phosphorylation of p38 (p38 [2]): decreases phosphorylation of p38
- decrease of IL-1β, MKP-1 KO macrophages (IL-1β [3]): 34%
- decrease of IL-1β, WT macrophages (IL-1β [3]): 85%
- MKP-1 association with p300 (MKP-1 and p300): MKP-1 associates with p300 in TSA-treated macrophages
- MKP-1 acetylation (MKP-1 [4]): increases MKP-1 acetylation
- decrease of serum IL-1β, MKP-1−/− mice (IL-1β [5]): 21%
- acetylation of MKP-1 in liver (MKP-1 [6]): increases acetylation of MKP-1 in vivo
- removal of phosphate from recombinant phospho-ERK1 by MKP-1 (phospho-ERK1): removes more phosphate from recombinant phospho-ERK1 than MKP-1 from control cells
- COX-2 expression (COX-2 and CXCL2): slightly increases
- CXCL2 expression (COX-2 and CXCL2): slightly increases
- phospho-p38, WT vs MKP-1−/− primary macrophages (p38 [7]): only suppresses phospho-p38 in macrophages from WT mice, not in macrophages from MKP-1^−/− mice
- LPS-induced IL-1β mRNA in liver (TNF-α and IL-1β): decreases
- LPS-induced TNF-α mRNA in liver (TNF-α and IL-1β): decreases
- LPS activation of the NF-κB pathway (NF-κB pathway): does not affect LPS activation of the NF-κB pathway
- LPS-triggered IκBα degradation (NF-κB pathway): slightly increases
- LPS-triggered p65 nuclear translocation (NF-κB pathway): slightly increases
- NF-κB transactivation of the NOS2 promoter (NF-κB pathway): slightly increases
- κB-binding activity (NF-κB pathway): slightly increases
- NOS2 steady-state protein levels in liver (NOS2 [8]): decreases NOS2 steady-state protein levels in liver
- decrease of serum TNF-α, MKP-1−/− mice (TNF-α): 22%
- mortality after LPS, dose response to TSA (WT mice): decreases mortality after LPS in a dose-responsive manner
- LPS-induced leukocyte infiltration / inflammation in liver (mouse liver; livers 2 h after LPS): decreases LPS-induced inflammation
- LPS-induced hepatocyte edema and necrosis (mouse liver; livers 2 d after LPS): limits LPS-induced hepatocyte edema and necrosis
- mortality after LPS, effect of TSA, MKP-1 KO mice (MKP-1 KO mice): minimal and insignificant effect on mortality; also recorded: small protective effect on MKP-1^−/− mouse mortality
- LPS-induced phosphorylation of ERK1/2 (ERK1/2): decreases
- interaction of ERK1 and MKP-1 (WT vs mutant K57R) (MKP-1-ERα and ERK1): increases the interaction of ERK1 and WT, but not mutant, MKP-1 in cells
- MKP-1 expression (MKP-1 [9]): increases the expression of MKP-1 levels
